Compound activity: PubChem BioAssay, Broad Institute
CDK5 inh – inhibitors of human CDK5/p35 kinase | inhibition, % at 10 µM | 330,000 compounds, 0.01% hits | Recombinant CDK5/p35, ADP-Glo luminescence, 60 min | Q00535+Q15078;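 active = highest replicate inhibition of at least 50% and at least 75% of replicates reaching 50%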;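 note: plate controls were DMSO neutral control for no effect and GW8510 at 10 µM for full effect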
dFosB act – mouse delta FosB homodimer activation. 340,000 compounds, 0.99% hits. AID 493131. purified delta FosB, TAMRA-CDK5 oligo fluorescence polarization; percent of positive-control signal above neutral wells. activation, % at 25 µM;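 active = mean activation above about 17%, with every replicate also reaching it, limit read from the data, passing the limit was not always enough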
SR-BI uptake up – enhances SR-BI lipid uptake from DiI-HDL; CHO ldlA[mSR-BI] cells, DiI-HDL uptake fluorescence, 3 h; 100 = double the neutral-control signal; activation, % at 12.5 µM; 320,000 compounds, 0.096% hits;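 active = mean replicate activation of at least 60% and every replicate at or above 60%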;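 note: 0% = median plate neutral-control signal and 100% = twice that signal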
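Assay system: CHO ldlA[mSR-BI] cells, LDL receptor-null, SR-BI overexpressing; medium: Ham's F12 with 0.5% BSA, HEPES 25 mM, pH 7.4; also added: DiI-HDL 10 µg/mL; timing: 3 h uptake period with compound, 37 °C; signal: DiI fluorescence, bottom read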
DYRK1A inh – inhibitors of rat Dyrk1A kinase. Q63470. 310,000 compounds, 0.43% hits. inhibition, % at 12.5 µM. ADP-Glo luminescence, NFATc1 peptide;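 note: plate controls were vehicle with enzyme for no effect and no enzyme for full effect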
SR-BI DiI inh – mouse SR-BI HDL lipid transfer inhibition | AID 488896 | Q61009 | ldlA[mSR-BI] CHO cells, DiI-HDL uptake fluorescence, 3 h | 320,000 compounds, 0.96% hits | inhibition, % at 12.5 µM;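 active = mean replicate inhibition of at least 70% and a set share of replicates each scoring 70 or more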;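 note: 0% = median of neutral control wells and 100% = median of positive control wells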
NSD2 inh – inhibitors of human histone methyltransferase NSD2. O96028. NSD2 peptide methylation, AlphaScreen, 120 min. inhibition, % at 12.5 µM. 310,000 compounds, 0.54% hits. AID 743445
AlphaScreen art – interferes with AlphaScreen signal, flagging NSD2 false positives | shares compounds with NSD2 inh | AlphaScreen artifact counterscreen, preloaded methylated H4 peptide | AC35, µM (doses to about 10 µM), for the others: top-dose activity change, negative = signal loss | 1,500 compounds, 9.4% hits | AID 1053174; call rule not given here
Starred values were filed as active, the others as inactive; u = inconclusive; x = no result given. This is a sample that favours compounds with a hit; in the whole collection about 2.5% have one here. Cut-off read from the data, not from the text of the source, unless noted: active = inhibition above about 50%; inactive = the rest.

SMILES | CDK5 inh | dFosB act | SR-BI uptake up | DYRK1A inh | SR-BI DiI inh | NSD2 inh | AlphaScreen art
Cc1ccc(Nc2cc(C)nc3ncnn23)c(C)c1 | 2 | -2 | 5 | -1 | -5 | -2 | x
COc1ccc(NC(=O)CCCn2c(=O)c3sccc3n(Cc3cccc(C)c3)c2=O)cc1 | 1 | -7 | -4 | -5 | 4 | -1 | x
CCn1c(SC(=O)NC2CCCCC2)nnc1-c1cccs1 | 1 | -16 | 3 | 4 | -3 | 59* | -1%
O=C(CCn1nnc2ccccc21)N1CCN(c2ccc(F)cc2)CC1 | x | x | x | x | x | 0 | x
CN(C1=C(NC(=O)c2ccccc2)C(=O)c2ccccc2C1=O)C1CCS(=O)(=O)C1 (stereo unspecified) | 2 | -3 | -19 | 8 | 19 | 109* | -3%
Cc1cc(F)ccc1S(=O)(=O)N1CCCOC1CNC(=O)C(=O)NCc1cccnc1 (stereo unspecified) | -1 | 3 | x | -2 | -11 | -2 | x
CCOC(=O)CC(NS(=O)(=O)c1ccc2[nH]cc(C(=O)O)c(=O)c2c1)c1ccc(OCC)c(OC)c1 (stereo unspecified) | -2 | -12 | x | 2 | x | 68* | -1%
Cc1cc(NC(=O)CSc2nc3ccccc3cc2C#N)no1 | 0 | u | -7 | 4 | 7 | 55* | -3%
CCOc1ccc(Nc2cc(C)c3ccccc3n2)cc1 | 1 | -4 | 1 | 10 | -1 | 8 | x
CN(c1ccccc1)c1ncnc2c1ncn2C | -2 | 1 | 13 | x | -13 | 122* | -4%
CCOC(=O)C1=C(C)N(C)C(=S)NC1c1cccc(Cl)c1Cl (stereo unspecified) | 0 | -7 | -22 | 1 | 22 | -3 | x
CC(=O)C1=C(C)OC2(O)c3ccccc3C(=O)C12O (stereo unspecified) | x | x | x | x | x | 90* | -1%
CN(C)C(=O)c1ccc(Nc2nnc(-c3ccc(O)cc3)c3ccccc23)cc1 | 0 | -3 | -9 | 3 | 9 | -2 | x
Cc1cc(=O)oc2c(CN(C)Cc3ccccc3)c(O)ccc12 | 0 | -3 | -10 | -3 | 10 | 2 | x
Cc1ccc(NC2=CC(=O)C(=O)c3ccccc32)cc1 | 3 | -5 | -20 | 7 | 20 | 65* | 0%
NC(=O)N/N=C\c1cc(Br)ccc1O | x | -9 | 15 | 42 | -15 | 0 | x
Cn1c(C(=O)N2CCN(Cc3ccc4c(c3)OCO4)CC2)cc2sccc21 | -2 | 1 | 18 | -4 | -18 | 6 | x
Cc1ccc(S(=O)(=O)Nc2ccccc2C=Nc2cccc(C)c2C)cc1 | 0 | -3 | 35 | 3 | -35 | -2 | x
Cc1ccc(S(=O)(=O)NCc2ccccc2)cc1C(=O)N1CCN(S(=O)(=O)c2ccccc2F)CC1 | x | x | x | x | x | 0 | x
COC(=O)C1=C(CCc2ccccc2)NC(=O)NC1c1ccc(Cl)cc1 (stereo unspecified) | 0 | -8 | -33 | 3 | 34 | x | x
O=C(COc1ccc(NS(=O)(=O)c2ccc(F)cc2)cc1)N1CCOCC1 | -2 | -3 | -10 | 3 | 10 | -2 | x
Cc1ccccc1-c1nnc2n1N=C(c1ccc(O)c(O)c1)CS2 | x | x | x | x | x | 69* | -8%
CCOc1ccc(-c2c(C(=O)N/N=C/c3ccncc3)nnn2-c2nonc2N)cc1 | x | -15 | -18 | x | 18 | -3 | x
CC(C)Cn1c(N)c(C(=O)COC(=O)c2ccc([N+](=O)[O-])o2)c(=O)n(C)c1=O | 1 | -11 | -18 | 6 | 18 | 99* | -4%
CN1CCC(N(C)C(=O)c2cc(-c3ccccc3Cl)nc3ccccc23)CC1 | 0 | -3 | 6 | x | -6 | 4 | x
SMILES | CDK5 inh | dFosB act | SR-BI uptake up | DYRK1A inh | SR-BI DiI inh | NSD2 inh | AlphaScreen art
NC(=S)N/N=C/c1ccccc1O | 12 | -3 | x | 9 | x | x | x
COc1ccc(CC(=O)NCC2CCN(C(=O)C(=O)c3cc4ccccc4o3)CC2)cc1 | x | x | x | x | x | 0 | x
CN(c1cccc(NC(=O)c2ccc(Cl)c(S(=O)(=O)Nc3ccccc3)c2)c1)S(C)(=O)=O | -1 | -11 | -52 | 3 | 52 | -3 | x
CC(=O)c1ccc(S(=O)(=O)NCCc2cn3ccc(C)cc3n2)cc1 | -1 | 5 | -6 | -2 | 6 | 0 | x
Cc1ccc(C(=O)Nc2ccc(CC(=O)O)cc2)o1 | -1 | -3 | 9 | -2 | -9 | 126* | -3%
COc1ccc(C2SCCN2S(=O)(=O)c2ccccc2)cc1 (stereo unspecified) | -3 | -3 | -21 | 2 | 21 | 99* | -1%
O=C(CCCN1C(=O)/C(=C/c2cccs2)SC1=S)Nc1ccc(O)c(C(=O)O)c1 | x | x | x | x | x | 53* | -14%
Cc1c(-c2cccc(Cl)c2)nc2ccccc2c1C(=O)OC/C(O)=C(\C#N)c1nc2ccccc2[nH]1 | 1 | -7 | -6 | x | 6 | 56* | -9%
COc1ccc(NC(=O)C2(C)CCN2CC2CCCCC2)cc1OC (stereo unspecified) | x | x | x | x | x | 5 | x
CCN(CC)CCNc1ncnc2c1sc1nc(N3CCCC3)c3c(c12)CC(C)(C)OC3 | -2 | 23* | 5 | 5 | -5 | 80* | -15%
O=C1CCCN1c1ccc(S(=O)(=O)N2CCCCC2)cc1 | 1 | -7 | -4 | -5 | 4 | 0 | x
COC(=O)c1cc(=O)n(Cc2ccco2)c(=Nc2ccccc2)s1 | x | x | x | x | x | 5 | x
C=CCOc1ccc(/C=C2\SC(=S)N(NS(=O)(=O)c3ccc(C)cc3)C2=O)cc1 | 2 | -16 | -9 | -7 | 9 | 55* | -14%
CCCCCCCCn1cnc2c(N)c(C)c(C)cc21 | 0 | -5 | -2 | 3 | 2 | 76* | -5%
O=C(OCc1ccc(Cl)c(Cl)c1)c1cccnc1Cl | -1 | -2 | -13 | -7 | 13 | 107* | -6%
CCOc1ccc2nc(SCC(=O)NCc3ccco3)sc2c1 | -2 | 0 | 14 | 4 | -14 | 129* | -2%
COc1ccc(C2CC(c3ccc(Cl)cc3)=NN2C(C)=O)cc1 (stereo unspecified) | 0 | -12 | 1 | 12 | -1 | 54* | -4%
C=CCn1c(COc2ccc(Cl)cc2)nnc1SCC(=O)c1ccc(-c2ccccc2)cc1 | x | x | x | x | x | 1 | x
N#Cc1ccccc1OCC(=O)OCC(=O)N1CCN(C(=O)c2ccco2)CC1 | -1 | 4 | 21 | -2 | -21 | 57* | -3%
CCOCCCN(C(=O)c1snc(C(N)=O)c1N)C(C(=O)NCCC(C)C)c1ccc(C)cc1 (stereo unspecified) | x | x | x | x | x | 0 | x
